Source: ChEMBL document CHEMBL1821604, “Anticancer activity and cDNA microarray studies of a (RS)-1,2,3,5-tetrahydro-4,1-benzoxazepine-3-yl]-6-chloro-9H-purine, and an acyclic (RS)-O,N-acetalic 6-chloro-7H-purine” (Eur J Med Chem, 2011)

Experiments:
Type in all cases: functional
[1] = test system: MCF7; assay: Down regulation of GLIPR1 gene expression in human MCF7 cells at IC50 after 48 hrs by cDNA microarray technique relative to control
Summary of the method: (§1)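 Cells (8 × 10⁶) were cultured in DMEM with 10% heat-inactivated FBS at 37 °C under 5% CO₂. They were exposed for 48 h to compound at its IC₅₀, with DMSO-treated parallel cultures as controls (final DMSO ≤0.1% v/v). Total RNA was isolated by trizol/chloroform phase separation, RNeasy column cleanup and on-column DNase, then quantified by OD260/OD280. Expression was profiled by cDNA microarray relative to control.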

[2] = test system: HT-29; assay: Down regulation of HAPLN3 gene expression in human HT-29 cells at IC50 after 48 hrs by cDNA microarray technique relative to control; summary of the method: as §1
[3] = test system: MCF7; assay: Down regulation of TGM4 gene expression in human MCF7 cells at IC50 after 48 hrs by cDNA microarray technique relative to control
[4] = test system: MCF7; assay: Down regulation of SLC16A7 gene expression in human MCF7 cells at IC50 after 48 hrs by cDNA microarray technique relative to control
[5] = test system: MCF7; assay: Down regulation of FLJ35954 gene expression in human MCF7 cells at IC50 after 48 hrs by cDNA microarray technique relative to control; summary of the method: as §1
[6] = test system: MCF7; assay: Down regulation of C21orf42 gene expression in human MCF7 cells at IC50 after 48 hrs by cDNA microarray technique relative to control
Summary of the method: (§2)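 8 × 10⁶ cells exposed 48 h to compound at its IC50 concentration; total RNA isolated with trizol/chloroform and RNeasy columns including on-column DNase step; RNA quantified by OD 260/280; DMSO-treated cultures as control.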

[7] = test system: MCF7; assay: Down regulation of CHST9 gene expression in human MCF7 cells at IC50 after 48 hrs by cDNA microarray technique relative to control; summary of the method: as §2
[8] = test system: MCF7; assay: Down regulation of TSSK6 gene expression in human MCF7 cells at IC50 after 48 hrs by cDNA microarray technique relative to control
[9] = test system: MCF7; assay: Down regulation of SNTG1 gene expression in human MCF7 cells at IC50 after 48 hrs by cDNA microarray technique relative to control
[10] = test system: HT-29; assay: Down regulation of IL12RB2 gene expression in human HT-29 cells at IC50 after 48 hrs by cDNA microarray technique relative to control; summary of the method: as §1
[11] = test system: MCF7; assay: Down regulation of IL1F9 gene expression in human MCF7 cells at IC50 after 48 hrs by cDNA microarray technique relative to control; summary of the method: as §1
[12] = test system: HT-29; assay: Upregulation of COL1A1 gene expression in human HT-29 cells at IC50 after 48 hrs by cDNA microarray technique relative to control
[13] = test system: HT-29; assay: Down regulation of AK5 gene expression in human HT-29 cells at IC50 after 48 hrs by cDNA microarray technique relative to control; summary of the method: as §2
[14] = test system: HT-29; assay: Down regulation of FADS6 gene expression in human HT-29 cells at IC50 after 48 hrs by cDNA microarray technique relative to control; summary of the method: as §1
[15] = test system: MCF7; assay: Down regulation of P53AIP1 gene expression in human MCF7 cells at IC50 after 48 hrs by cDNA microarray technique relative to control
[16] = test system: HT-29; assay: Down regulation of NBEA gene expression in human HT-29 cells at IC50 after 48 hrs by cDNA microarray technique relative to control
[17] = test system: HT-29; assay: Down regulation of NFATC1 gene expression in human HT-29 cells at IC50 after 48 hrs by cDNA microarray technique relative to control
[18] = test system: MCF7; assay: Down regulation of ADAMTS3 gene expression in human MCF7 cells at IC50 after 48 hrs by cDNA microarray technique relative to control; summary of the method: as §2
[19] = test system: MCF7; assay: Upregulation of SPACA3 gene expression in human MCF7 cells at IC50 after 48 hrs by cDNA microarray technique relative to control
[20] = test system: MCF7; assay: Down regulation of DKFZp727G131 gene expression in human MCF7 cells at IC50 after 48 hrs by cDNA microarray technique relative to control; summary of the method: as §2
[21] = test system: HT-29; assay: Down regulation of FLJ10786 gene expression in human HT-29 cells at IC50 after 48 hrs by cDNA microarray technique relative to control; summary of the method: as §1
[22] = test system: MCF7; assay: Upregulation of MAGEA2B gene expression in human MCF7 cells at IC50 after 48 hrs by cDNA microarray technique relative to control
[23] = test system: HT-29; assay: Down regulation of SNRP70 gene expression in human HT-29 cells at IC50 after 48 hrs by cDNA microarray technique relative to control
[24] = test system: HT-29; assay: Down regulation of CARHSP1 gene expression in human HT-29 cells at IC50 after 48 hrs by cDNA microarray technique relative to control; summary of the method: as §2
[25] = test system: HT-29; assay: Down regulation of PRO1855 gene expression in human HT-29 cells at IC50 after 48 hrs by cDNA microarray technique relative to control
[26] = test system: HT-29; assay: Down regulation of PRPS1 gene expression in human HT-29 cells at IC50 after 48 hrs by cDNA microarray technique relative to control
[27] = test system: MCF7; assay: Down regulation of BIVM gene expression in human MCF7 cells at IC50 after 48 hrs by cDNA microarray technique relative to control; summary of the method: as §2
[28] = test system: MCF7; assay: Down regulation of C11orf8 gene expression in human MCF7 cells at IC50 after 48 hrs by cDNA microarray technique relative to control; summary of the method: as §2
[29] = test system: HT-29; assay: Upregulation of CDH15 gene expression in human HT-29 cells at IC50 after 48 hrs by cDNA microarray technique relative to control
[30] = test system: HT-29; assay: Down regulation of BAZ2A gene expression in human HT-29 cells at IC50 after 48 hrs by cDNA microarray technique relative to control; summary of the method: as §2
[31] = test system: HT-29; assay: Down regulation of OR4K15 gene expression in human HT-29 cells at IC50 after 48 hrs by cDNA microarray technique relative to control
[32] = test system: HT-29; assay: Down regulation of ANXA6 gene expression in human HT-29 cells at IC50 after 48 hrs by cDNA microarray technique relative to control; summary of the method: as §2
[33] = test system: MCF7; assay: Upregulation of AY232284 gene expression in human MCF7 cells at IC50 after 48 hrs by cDNA microarray technique relative to control
[34] = test system: HT-29; assay: Down regulation of GK001 gene expression in human HT-29 cells at IC50 after 48 hrs by cDNA microarray technique relative to control; summary of the method: as §1
[35] = test system: MCF7; assay: Down regulation of THC2441203 gene expression in human MCF7 cells at IC50 after 48 hrs by cDNA microarray technique relative to control
[36] = test system: HT-29; assay: Down regulation of HNRPA2B1 gene expression in human HT-29 cells at IC50 after 48 hrs by cDNA microarray technique relative to control; summary of the method: as §1
[37] = test system: HT-29; assay: Down regulation of STK19 gene expression in human HT-29 cells at IC50 after 48 hrs by cDNA microarray technique relative to control
[38] = test system: HT-29; assay: Upregulation of LAMP3 gene expression in human HT-29 cells at IC50 after 48 hrs by cDNA microarray technique relative to control

COC(CN(c1ccccc1CO)S(=O)(=O)c1ccccc1[N+](=O)[O-])n1cnc2ncnc(Cl)c21 (racemic)
fold change (FC) [1]: -2.12 | fold change (FC) [2]: -2.64 | fold change (FC) [3]: -2.58 | fold change (FC) [4]: -2.27 | fold change (FC) [5]: -2.06 | fold change (FC) [6]: -2.31 | fold change (FC) [7]: -2.53 | fold change (FC) [8]: -2.43 | fold change (FC) [9]: -2.46 | fold change (FC) [10]: -2.3 | fold change (FC) [11]: -2.17 | fold change (FC) [12]: 4.97 | fold change (FC) [13]: -3.52 | fold change (FC) [14]: -2.34 | fold change (FC) [15]: -2.4 | fold change (FC) [16]: -2.89 | fold change (FC) [17]: -2.78 | fold change (FC) [18]: -2.06 | fold change (FC) [19]: 2.21 | fold change (FC) [20]: -2.03 | fold change (FC) [21]: -2.04

O=C(OCC1c2ccccc2-c2ccccc21)N1CC(n2cnc3c(Cl)ncnc32)OCc2ccccc21 (racemic)
fold change (FC) [22]: 2.53 | fold change (FC) [23]: -2.78 | fold change (FC) [24]: -2.12 | fold change (FC) [25]: -2 | fold change (FC) [26]: -2.68 | fold change (FC) [27]: -2.05 | fold change (FC) [28]: -2.88 | fold change (FC) [29]: 2.06 | fold change (FC) [30]: -2.65 | fold change (FC) [31]: -3.6 | fold change (FC) [32]: -2.27 | fold change (FC) [33]: 3.98 | fold change (FC) [34]: -2.03 | fold change (FC) [35]: -3.19 | fold change (FC) [36]: -2.33 | fold change (FC) [37]: -2.34 | fold change (FC) [38]: 2.91
